Laboratory results taken from ChEMBL document CHEMBL1124344, “5-Piperazinylalkyl-2(3H)-oxazolones with neuroleptic activity” (J Med Chem, 1989).

Tests used:
Mus musculus [1] = test: Antagonistic activity against amphetamine-induced hypermotility, after 1 hour of peroral administration in mouse; format: functional; details: po
Procedure, shortened: (§1)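 Male mice in groups of five, fasted overnight, given oral drug in arabic gum suspension (10 mL/kg) 1 or 5 h ahead. Amphetamine 4 mg/kg ip given 30 min after drug. Ten minutes later locomotion is recorded for 15 min in a photocell actophotometer. ED50 is 50% reduction versus control hypermotility, by probit analysis. Parenthetical entries give the maximal dose and percent activity.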

Mus musculus [2] = test: Contractile activity in skeletal muscles, after 1 hour of peroral administration in mouse; format: functional; details: Muscle tissue, po
Procedure, shortened: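 Male mice were placed for 1 h on a 60° inclined wire screen just after dosing and 4 h later. In a second test, trained mice hung by the forepaws from a horizontal 1.8 mm wire 15 cm up; normal mice touch it with a hind paw within 2 s and stay ≥1 min. ED50 is the dose making 50% fall. Dosing was oral in gum arabic suspension at 10 mL/kg after an overnight fast.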

Rattus norvegicus [3] = test: Antagonistic activity against amphetamine-induced stereotypy, after 1 hour of peroral administration in rats; format: functional; details: po
Procedure, shortened: (§2)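 Male rats dosed orally (arabic gum suspension, 10 mL/kg, fasted overnight) 1 or 5 h beforehand. Amphetamine 7.5 mg/kg iv, with stereotyped movements scored as present or absent 1 h later. ED50 is the dose inhibiting stereotypy in 50% of rats, by probit analysis. Parenthetical entries give the maximal dose and percent activity.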

Mus musculus [4] = test: Inhibition against apomorphine-induced climbing, after 1 hour of peroral administration in mouse; format: functional; details: po
Procedure, shortened: (§3)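 Mice were dosed orally (gum arabic suspension, 10 mL/kg, fasted), then given apomorphine 1 mg/kg sc and placed in cylindrical cages with vertical metal bars. Climbing was scored 0 for four paws on the floor, 1 for forefeet on the wall, 2 for four paws on the wall. ED50 is the dose halving the control score.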

Mus musculus [5] = test: Inhibition against apomorphine-induced turning, after 1 hr of peroral administration in mouse; format: functional; details: po
Procedure, shortened: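 Mice were lesioned unilaterally with intranigrostriatal 6-hydroxydopamine (20 µg). At 7 days, strong contraversive turners 15 min after apomorphine 2 mg/kg ip were selected. A week later they were dosed orally and rechallenged. Fewer than six full rotations in 2 min counted as protection. ED50 is the dose protecting 50%.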

Mus musculus [6] = test: Suppression of aggressive behavior, after 5 hour of peroral administration in mouse; format: functional; details: po
Procedure, shortened: (§4)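 Male mice made aggressive by isolation in individual black cages for about 1 month plus weekly testosterone cyclopentylpropionate 250 mg/kg sc; pairs preselected for attack on a nonisolated male within 15 min. Oral dosing (arabic gum, 10 mL/kg) 1 or 5 h before test, overnight fast. ED50 = dose suppressing aggression in 50% of animals, probit analysis.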

Rattus norvegicus [7] = test: Inhibition against conditioned avoidance response, after 1 hour of peroral administration in rats; format: functional; details: po
Procedure, shortened: (§5)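 Male rats were trained in a shuttle box to avoid grid-floor shock by crossing compartments during a warning period. Dosing was oral as a gum arabic suspension at 10 mL/kg after an overnight fast. Percent inhibition was computed against a pretraining test. ED50 is the dose giving 50% inhibition.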

Rattus norvegicus [8] = species on record: Rattus norvegicus; test: Body weight gain, after 2 hour period of conditioned feeding in rats; format: functional
Procedure, shortened: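 Female rats (250–280 g) were kept singly on a 22-h food deprivation schedule, with pellets 10–12 a.m. and water always available. After 30–40 days of training they were dosed 1 h before the 2-h feeding and weighed before and after it. Weight gain was expressed as a percentage of the two preceding control days. ED50 is the dose giving 50% reduction.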

Rattus norvegicus [9] = test: Activity to evoke catalepsy, after 1 hour of peroral administration in rats; format: functional; details: po
Procedure, shortened: (§6)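 Rats fasted overnight and given oral doses in arabic gum suspension (10 mL/kg), 1 h before screening or 1 and 5 h before profile testing. Forelegs placed on a horizontal bar 7 cm high, three times at 5-min intervals. Immobility of at least 15 s counts as catalepsy. ED50 is the dose giving catalepsy in 50% of rats, by probit analysis. Parenthetical entries give the maximal dose and percent activity.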

Mus musculus [10] = test: Anticonvulsant activity against tryptamine-induced convulsions, after 1 hour of peroral administration in mouse; format: functional; details: po
Procedure, shortened: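 Compounds were dosed as bases suspended in arabic gum at 10 mL/kg orally, after an overnight fast, with vehicle controls. Protection meant no bilateral forepaw clonic seizures or head twitches (tryptamine), or no tonic hind-limb extension (the other two). ED50 is the dose protecting 50%, by probit analysis.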

Rattus norvegicus [11] = test: Antagonistic activity against amphetamine-induced stereotypy, after 5 hour of peroral administration in rats; format: functional; details: po; procedure, shortened: as §2
Rattus norvegicus [12] = test: Inhibition against conditioned avoidance response, after 5 hour of peroral administration in rats; format: functional; details: po; procedure, shortened: as §5
Mus musculus [13] = test: Inhibition against apomorphine-induced climbing, after 5 hour of peroral administration in mouse; format: functional; details: po; procedure, shortened: as §3
Mus musculus [14] = test: Antagonistic activity against amphetamine-induced hypermotility, after 5 hour of peroral administration in mouse; format: functional; details: po; procedure, shortened: as §1
Mus musculus [15] = test: Potentiation against pentobarbital-induced sleeping, after 5 hour of peroral administration in mouse; format: functional; details: po
Procedure, shortened: (§7)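 Female mice fasted overnight, dosed orally 1 or 5 h beforehand as arabic gum suspension, 10 mL/kg, with vehicle controls. Subhypnotic pentobarbital 10 mg/kg iv; 3 min later placed on back, effect scored as complete loss of righting reflex for at least 15 s. ED50 = dose producing this in 50% of mice, probit analysis.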

Rattus norvegicus [16] = test: Antagonistic activity against apomorphine-induced stereotypy, after 5 hour of peroral administration in rats; format: functional; details: po
Procedure, shortened: (§8)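 Male rats fasted overnight and given oral doses in arabic gum suspension (10 mL/kg) 1 h, or 1 and 5 h, before challenge. Apomorphine 3 mg/kg iv, with stereotypy observed 20 min later. ED50 is the dose inhibiting stereotypy in 50% of rats, per Janssen's method. Parenthetical entries give the maximal dose and percent activity.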

Rattus norvegicus [17] = test: Antagonistic activity against apomorphine-induced stereotypy, after 1 hour of peroral administration in rats; format: functional; details: po; procedure, shortened: as §8
Mus musculus [18] = test: Potentiation against pentobarbital-induced sleeping, after 1 hour of peroral administration in mouse; format: functional; details: po; procedure, shortened: as §7
Canis familiaris = test: Antagonistic activity against apomorphine-induced emesis, after 5 hour of peroral administration in dogs; format: functional; details: Canis lupus familiaris, po
Procedure, shortened: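 Male and female dogs pretreated orally, then challenged with apomorphine 0.3 mg/kg sc. Complete protection from vomiting for 30 min after apomorphine is the criterion. ED50 is the dose protecting 50% of dogs, per Janssen's method.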

Rattus norvegicus [19] = test: Activity to evoke catalepsy, after 5 hour of peroral administration in rats; format: functional; details: po; procedure, shortened: as §6
[20] = Lethal dose in mice (LD50) following i.p. dosing; format: toxicity, organism-based; details: mouse, in vivo, ip
Procedure, shortened: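 Acute toxicity tested in mice by the intraperitoneal route. LD50 is the dose killing 50% of treated mice, computed by Finney probit analysis; values are approximate.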

Mus musculus [21] = test: Antagonistic activity against amphetamine-induced Hypermobility in mouse by administering perorally; format: functional; details: po; procedure, shortened: as §1
Mus musculus [22] = test: Suppression of aggressive behavior, after 1 hour of peroral administration in mouse; format: functional; details: po; procedure, shortened: as §4
Mus musculus [23] = test: Inhibition of spontaneous motor activity, after 1 hour of peroral administration in mouse; format: functional; details: po
Procedure, shortened: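 Mice fasted overnight, then dosed orally with compound (weighed as base) suspended in arabic gum, 10 mL/kg, with vehicle controls; 1 h pretreatment for screening tests, 1 or 5 h for others. Groups of five; locomotor activity counted 10 min in photocell activity cage, at least two groups per dose. ED50 = dose giving 50% inhibition versus controls, by probit analysis.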

Row | SMILES | ED50 (Mus musculus [1]) [mg/kg] | ED50 (Mus musculus [2]) [mg/kg] | ED50 (Rattus norvegicus [3]) [mg/kg] | ED50 (Mus musculus [4]) [mg/kg] | ED50 (Mus musculus [5]) [mg/kg] | ED50 (Mus musculus [6]) [mg/kg] | ED50 (Rattus norvegicus [7]) [mg/kg] | ED50 (Rattus norvegicus [8]) [mg/kg] | ED50 (Rattus norvegicus [9]) [mg/kg] | ED50 (Mus musculus [10]) [mg/kg] | ED50 (Rattus norvegicus [11]) [mg/kg] | ED50 (Rattus norvegicus [12]) [mg/kg] | ED50 (Mus musculus [13]) [mg/kg] | ED50 (Mus musculus [14]) [mg/kg] | ED50 (Mus musculus [15]) [mg/kg] | ED50 (Rattus norvegicus [16]) [mg/kg] | ED50 (Rattus norvegicus [17]) [mg/kg] | ED50 (Mus musculus [18]) [mg/kg] | ED50 (Canis familiaris) [mg/kg] | ED50 (Rattus norvegicus [19]) [mg/kg] | other results
1 | CN(C)CCCN1c2ccccc2Sc2ccc(Cl)cc21 [CHLORPROMAZINE] | 4.1 | 36.5 | 19.4 | 2 | 4.4 | 3.1 | 6.8 | 6 | 10.3 | 3.4 | 13.6 | 10.3 | 2.2 | 2.4 | 3.3 | 41.6 | 28.9 | 3.2 | – | – | –
2 | COc1ccccc1N1CCN(CCCC(=O)c2ccc(F)cc2)CC1 [FLUANISONE] | 16.4 | 20 | 17.8 | 5 | 14.7 | 20.1 | 25 | – | 18 | 12.5 | 50 | 50 | 15 | 18 | – | – | 63.2 | 20.7 | 8.6 | 13.9 | LD50 [20]: 180 mg/kg; ED50 (Mus musculus [21]): 16.4 mg/kg; ED50 (Mus musculus [22]): 6.1 mg/kg
3 | O=C(CCCN1CCC(O)(c2ccc(Cl)cc2)CC1)c1ccc(F)cc1 [HALOPERIDOL] | 0.12 | – | 0.27 | 0.12 | 0.32 | 0.29 | 0.23 | 0.3 | 15.4 | 1.1 | 0.39 | 0.32 | 0.045 | 0.28 | 3.1 | 1.8 | 1.1 | 7 | – | – | ED50 (Mus musculus [23]): 0.16 mg/kg
4 | O=c1[nH]c(-c2ccc(F)cc2)c(CCN2CCN(c3cc(Cl)cc(Cl)c3)CC2)o1 [LODIPERONE] | 1.5 | 200 | 13.5 | 0.37 | 0.84 | 8.5 | – | 2.2 | – | – | 4.2 | 6.4 | 0.21 | 1.9 | – | 106 | – | – | 2.5 | 24.3 | ED50 (Mus musculus [23]): 2.7 mg/kg; LD50 [20]: > 2000 mg/kg; ED50 (Mus musculus [21]): 1.5 mg/kg; ED50 (Mus musculus [22]): 23.8 mg/kg
5 | COc1ccccc1N1CCN(CCc2oc(=O)[nH]c2-c2ccc(F)cc2)CC1 [ZOLOPERONE] | 4 | – | 5.3 | 0.42 | 15.9 | 4.7 | 3.5 | 7.1 | 55.6 | 9.8 | 12.4 | 11.6 | 4 | 15 | 37.3 | 60.7 | 10.4 | 41.1 | 1.5 | 21.5 | ED50 (Mus musculus [23]): 4.6 mg/kg; LD50 [20]: > 2000 mg/kg; ED50 (Mus musculus [21]): 4 mg/kg; ED50 (Mus musculus [22]): 4.7 mg/kg
